Experimental data reported in PMC8360206 (Cancer, 2021).
Where two headings read alike, the source gives them in different places.

How the values were obtained:
patients with R/R AML = conditions: OTX015 monotherapy ref 10; cited from earlier work
[1] = test system: patients with relapsed/refractory AML; experiment: Safety: treatment‐emergent adverse events and DLTs; assay type: in vivo, human
Method in brief: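 3 + 3 dose escalation, daily dosing in 28-day cycles. Monotherapy was 1.5, 2.0 or 2.5 mg. TEAEs (first dose to 30 days post-discontinuation) were graded by NCI CTCAE v4.03 in all patients given ≥1 dose.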

[2] = test system: relapsed/refractory acute myeloid leukemia; experiment: Clinical activity: IWG response, bone marrow blast change, PFS, OS; assay type: in vivo, human
Method in brief: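 Adults (≥18 y) with relapsed/refractory AML got the test compound daily in 28-day cycles at 1.5, 2.0 or 2.5 mg as monotherapy. Response followed revised IWG AML criteria, comparing baseline bone marrow with at least 1 on-treatment marrow sample. Marrow was sampled at screening, C2D1 and as clinically indicated. Patients without a postbaseline sample were not evaluable. PFS and OS were summarised descriptively.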

[3] = Plasma mivebresib pharmacokinetics; assay type: in vivo, human
[4] = test system: DCXR, HEXIM1, CD93, MYC, BCL2, PUMA, BIM gene expression in peripheral blood; assay type: in vivo, human; conditions: for pharmacodynamic effects (gene modulation) vs dose and drug exposure: peripheral blood, correlation with Cmax, P < .05
Method in brief: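 Whole blood was drawn before and 6 h after the C1D1 monotherapy dose. RNA from it underwent whole-transcriptome sequencing, and marker expression was given as percent change from baseline. Linear regression related C1D1 plasma Cmax to biomarker change.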

[5] = test system: patients with relapsed/refractory solid tumors; conditions: cited from earlier work
[6] = MIV‐mono n = 19, started MIV‐Ven n = 25
[7] = started arms (mono n = 19, combination n = 25)
[8] = PB, 6 hours after MIV‐mono administration, P < .001

Structure (SMILES): Cc1sc2c(c1C)C(c1ccc(Cl)cc1)=N[C@@H](CC(=O)Nc1ccc(O)cc1)c1nnc(C)n1-2 [OTX015]
- rate of diarrhea (patients with R/R AML): 34%
- rate of nausea (patients with R/R AML): 22%
- rate of vomiting (patients with R/R AML): 7%

Structure (SMILES): CCS(=O)(=O)Nc1ccc(Oc2ccc(F)cc2F)c(-c2cn(C)c(=O)c3[nH]ccc23)c1 [mivebresib]
- anemia, grade ≥3 mivebresib‐related TEAE ([1]; MIV‐mono n = 19): 26%
- decreased appetite, TEAE frequency ([1]; MIV‐mono n = 19): 58%
- decreased appetite, grade ≥3 ([1]; MIV‐mono n = 19): 11%
- diarrhea, grade ≥3 ([1]; MIV‐mono n = 19): no grade ≥3
- fatigue, TEAE frequency ([1]; MIV‐mono n = 19): 68%
- fatigue, grade ≥3 ([1]; MIV‐mono n = 19): 21%
- nausea, grade ≥3 ([1]; MIV‐mono n = 19): 5%
- pneumonia, serious TEAE ([1]; MIV‐mono n = 19): 16%
- AML progression (AML), serious TEAE [1, 6]: 16%
- decreased appetite, mivebresib‐related TEAE [1, 6]: 42%
- diarrhea, mivebresib‐related TEAE [1, 6]: 42%
- dysgeusia, mivebresib‐related TEAE [1, 6]: 74%
- febrile neutropenia, serious TEAE [1, 6]: 16%
- grade ≥3 mivebresib‐related TEAEs, patients [1, 6]: 68%
- serious adverse events (serious TEAEs regardless of relatedness), patients [1, 6]: 74%
- thrombocytopenia, grade ≥3 mivebresib‐related TEAE [1, 6]: 32%
- dose‐limiting toxicities (DLTs) ([1]; first 4 weeks, all dose levels): No DLTs occurred
- ALT increased, AE related to mivebresib [1, 7]: 1 (5) No. of Patients (%)
- AST increased, AE related to mivebresib [1, 7]: 0 (0) No. of Patients (%)
- Anemia, AE related to mivebresib [1, 7]: 7 (37) No. of Patients (%)
- Anemia, TEAE [1, 7]: 13 (68) No. of Patients (%)
- Any TEAEs [1, 7]: 19 (100) No. of Patients (%)
- Cough, TEAE [1, 7]: 6 (32) No. of Patients (%)
- Decreased appetite, AE related to mivebresib [1, 7]: 8 (42) No. of Patients (%)
- Decreased appetite, TEAE [1, 7]: 11 (58) No. of Patients (%)
- Diarrhea, AE related to mivebresib [1, 7]: 8 (42) No. of Patients (%)
- Diarrhea, TEAE [1, 7]: 9 (47) No. of Patients (%)
- Dry mouth, AE related to mivebresib [1, 7]: 2 (11) No. of Patients (%)
- Dysgeusia, AE related to mivebresib [1, 7]: 14 (74) No. of Patients (%)
- Dysgeusia, TEAE [1, 7]: 15 (79) No. of Patients (%)
- Dyspnea, TEAE [1, 7]: 6 (32) No. of Patients (%)
- Epistaxis, AE related to mivebresib [1, 7]: 3 (16) No. of Patients (%)
- Epistaxis, TEAE [1, 7]: 4 (21) No. of Patients (%)
- Fatigue, AE related to mivebresib [1, 7]: 7 (37) No. of Patients (%)
- Fatigue, TEAE [1, 7]: 13 (68) No. of Patients (%)
- Febrile neutropenia, AE related to mivebresib [1, 7]: 0 (0) No. of Patients (%)
- Febrile neutropenia, TEAE [1, 7]: 7 (37) No. of Patients (%)
- Headache, AE related to mivebresib [1, 7]: 0 (0) No. of Patients (%)
- Hyperbilirubinemia, TEAE [1, 7]: 6 (32) No. of Patients (%)
- Hypokalemia, TEAE [1, 7]: 3 (16) No. of Patients (%)
- Hypomagnesemia, TEAE [1, 7]: 2 (11) No. of Patients (%)
- Muscular weakness, TEAE [1, 7]: 7 (37) No. of Patients (%)
- Nausea, AE related to mivebresib [1, 7]: 7 (37) No. of Patients (%)
- Nausea, TEAE [1, 7]: 9 (47) No. of Patients (%)
- Neutrophil count decreased, AE related to mivebresib [1, 7]: 2 (11) No. of Patients (%)
- Platelet count decreased, AE related to mivebresib [1, 7]: 2 (11) No. of Patients (%)
- Stomatitis, AE related to mivebresib [1, 7]: 1 (5) No. of Patients (%)
- Thrombocytopenia, AE related to mivebresib [1, 7]: 7 (37) No. of Patients (%)
- Thrombocytopenia, TEAE [1, 7]: 10 (53) No. of Patients (%)
- Vomiting, AE related to mivebresib [1, 7]: 5 (26) No. of Patients (%)
- Vomiting, TEAE [1, 7]: 6 (32) No. of Patients (%)
- WBC count decreased, AE related to mivebresib [1, 7]: 1 (5) No. of Patients (%)
- Weight decreased, AE related to mivebresib [1, 7]: 2 (11) No. of Patients (%)
- patients with an AE leading to discontinuation ([1]; whole study, MIV‐mono and MIV‐Ven): Seventeen
- response: CRi ([2]; 19 patients who received MIV‐mono): 5%
- median OS ([2]; MIV‐mono 1.5 mg): 15.7 weeks
- median PFS ([2]; MIV‐mono 1.5 mg): 7.2 weeks
- median OS ([2]; MIV‐mono 2.0 mg): 22.0 weeks
- median PFS ([2]; MIV‐mono 2.0 mg): 13.9 weeks
- median OS ([2]; MIV‐mono 2.5 mg): 12.6 weeks
- median PFS ([2]; MIV‐mono 2.5 mg): 10.6 weeks
- patients with FLT3 and NPM1 co‐occurrence who responded / had a reduction in BM blasts ([2]; MIV‐mono 3 patients, MIV‐Ven 4 patients): None
- response: CRi ([2]; MIV‐mono group): 1 patient
- patients with measurable reduction in BM blasts ([2]; assessable patients: 16 MIV‐mono, 15 only MIV‐Ven): 44%
- Best IWG response: Aplasia [2, 7]: 0 (0) No. of Patients (%)
- Best IWG response: CR [2, 7]: 0 (0) No. of Patients (%)
- Best IWG response: CRi [2, 7]: 1 (5) No. of Patients (%)
- Best IWG response: MLFS [2, 7]: 0 (0) No. of Patients (%)
- Best IWG response: PR [2, 7]: 0 (0) No. of Patients (%)
- Best IWG response: Resistant disease [2, 7]: 15 (79) No. of Patients (%)
- Best IWG response: Unknown: Not assessable or insufficient data [2, 7]: 3 (16) No. of Patients (%)
- steady‐state accumulation ratio ([3]; AUC0‐24 on C1D8 versus C1D1, daily dosing): approximately 2 fold
- dose proportionality of PK ([3]; dose‐normalized C1D8 Cmax and AUC24 over the studied dosing range): approximately dose proportional
- half-life ([3]; human, plasma, oral): 16.4 h
- effect of venetoclax coadministration on mivebresib PK ([3]; monotherapy vs combination cohorts): no effect
- BIM (proapoptotic gene) expression ([4]; 6 hours after MIV‐mono, P < .0005, data not shown): increased
- BCL2 (antiapoptotic gene) expression ([4]; 6 hours after MIV‐mono, P < .01, data not shown): inhibited
- PUMA (proapoptotic gene) expression ([4]; 6 hours after MIV‐mono, P < .064, data not shown): increased
- CD93 expression [4, 8]: decrease
- DCXR gene expression [4, 8]: increase
- HEXIM1 gene expression [4, 8]: increase
- MYC expression ([4]; PB, 6 hours after MIV‐mono administration, P < .083): decrease
- pharmacodynamic effects (gene modulation) vs dose and drug exposure [4]: proportional to dose and drug exposure
- pharmacodynamic effects (gene modulation) vs dose and drug exposure ([4]; listed as MIV‐mono): dose‐dependent
- solid tumor recommended phase 2 dose [5]: 1.5 mg daily
